B1: Clone 1B: 3xFLAG-tagged human aldolase C aa 101-210, 16 kDa (protein, UniProt P09972 101-210, looked up, fragment)
chain: KGIVVGIKVDKGVVPLAGTDGETTTQGLDGLSERCAQYKKDGADFAKWRCVLKISERTPSALAILENANVLARYASICQQNGIVPIVEPEILPDGDHDLKRCQYVTEKVL
modifications: 3xFLAG tag
B2: Clone 1: 3xFLAG-tagged human aldolase C aa 1-210, 26 kDa (protein, UniProt P09972 1-210, looked up, fragment)
chain: MPHSYPALSAEQKKELSDIALRIVAPGKGILAADESVGSMAKRLSQIGVENTEENRRLYRQVLFSADDRVKKCIGGVIFFHETLYQKDDNGVPFVRTIQDKGIVVGIKVDKGVVPLAGTDGETTTQGLDGLSERCAQYKKDGADFAKWRCVLKISERTPSALAILENANVLARYASICQQNGIVPIVEPEILPDGDHDLKRCQYVTEKVL
modifications: 3xFLAG tag
B3: Clone 1A: 3xFLAG-tagged human aldolase C aa 1-100, 15 kDa (protein, UniProt P09972 1-100, looked up, fragment)
chain: MPHSYPALSAEQKKELSDIALRIVAPGKGILAADESVGSMAKRLSQIGVENTEENRRLYRQVLFSADDRVKKCIGGVIFFHETLYQKDDNGVPFVRTIQD
modifications: 3xFLAG tag
B4: Clone 2: 3xFLAG-tagged human aldolase C aa 101-300, 25 kDa (protein, UniProt P09972 101-300, looked up, fragment)
chain: KGIVVGIKVDKGVVPLAGTDGETTTQGLDGLSERCAQYKKDGADFAKWRCVLKISERTPSALAILENANVLARYASICQQNGIVPIVEPEILPDGDHDLKRCQYVTEKVLAAVYKALSDHHVYLEGTLLKPNMVTPGHACPIKYTPEEIAMATVTALRRTVPPAVPGVTFLSGGQSEEEASFNLNAINRCPLPRPWALTF
modifications: 3xFLAG tag
B5: full-length: 3xFLAG-tagged human aldolase C aa 1-364, 43 kDa (protein, UniProt P09972 1-364, looked up)
chain: MPHSYPALSAEQKKELSDIALRIVAPGKGILAADESVGSMAKRLSQIGVENTEENRRLYRQVLFSADDRVKKCIGGVIFFHETLYQKDDNGVPFVRTIQDKGIVVGIKVDKGVVPLAGTDGETTTQGLDGLSERCAQYKKDGADFAKWRCVLKISERTPSALAILENANVLARYASICQQNGIVPIVEPEILPDGDHDLKRCQYVTEKVLAAVYKALSDHHVYLEGTLLKPNMVTPGHACPIKYTPEEIAMATVTALRRTVPPAVPGVTFLSGGQSEEEASFNLNAINRCPLPRPWALTFSYGRALQASALNAWRGQRDNAGAATEEFIKRAEVNGLAAQGKYEGSGEDGGAAAQSLYIANHAY
modifications: full-length 3xFLAG tag

This experiment relates to 9F mAb. As to the kind of experiment: Immunoblot of 3xFLAG-tagged aldolase C fragments in Neuro2a lysates with 9F mAb. The following applies: Neuro2a total protein lysates; 15% SDS-PAGE; 9F 1:1000; ECL. In kind it is binding, mouse. Summed up:
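Neuro2a cells were plated without antibiotics to reach 70–90% confluence, transfected with lipofectamine 2000, given fresh medium at 6h and grown 48h at 37 °C. Lysis was 30 min on ice in 50mM Tris-HCl pH 7.5, 150mM NaCl, 0.1% Triton X-100 and 0.5 mM PMSF, cleared at 16000xg. Blots went onto nitrocellulose, blocked 1h in 5% milk/T-PBS. Primary 1h RT or overnight 4 °C; HRP anti-mouse 1:5000, 45min. α-tubulin loading control.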
For B1, the “recognition of 3xFLAG-tagged aldolase C fragment by 9F mAb” value is “detected Clone 1A (15kDa) but not Clone 1B”.
The same measure for B2: “recognized”; for B3: “detected”.
The same measure for B4: “absence of ECL signal”; for B5: “recognized”.

Source of the values: publication PMC4011915 (mAbs, 2014).
